Experimental findings from ChEMBL document CHEMBL1123760, “Synthesis and oral antifungal activity of novel azolylpropanolones and related compounds” (1987) are described below.

Holding throughout (assay type): functional
The test system of experiment [1] is Candida albicans. Description: In vitro antifungal activity against Candida albicans. The following applies: Candida albicans; read-out: MIC. The method in brief:
(§1)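 Broth microdilution MIC in Sabouraud's glucose broth; final inocula 1 × 10^5 cells/mL (yeast) or 1 × 10^5 conidia/mL (mold and dermatophyte).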

In a further experiment the test system is Aspergillus fumigatus. The experiment is described as follows: In vitro antifungal activity against Aspergillus fumigatus. Conditions: Aspergillus fumigatus; read-out: MIC. An outline of the steps:
as §1

For experiment [2], the system named is Candida albicans. The experiment is described as follows: Minimum effective concentration for inhibition of pseudomycelium formation in Candida albicans. Conditions: Candida albicans; read-out: MEC. An outline of the steps:
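C. albicans KE-2 (clinical isolate) at a final 1 × 10^6 yeast cells/mL in EMEM with 20% calf serum; compounds diluted by the same microtiter system as for MICs. After incubation, wells were Giemsa-stained (5% in phosphate buffer) and read by microscope. MEC is the lowest concentration preventing typical pseudomycelium formation.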

The test system of a further experiment is Trichophyton benhamiae. The experiment is described as follows: In vitro antifungal activity against Trichophyton asteroides. The following applies: Trichophyton benhamiae; read-out: MIC. An outline of the steps: as §1

Structures are written as SMILES. ≈ marks a conversion by molar mass, not a printed value.

Consider `Clc1ccc([C@H]2OCO[C@]2(Cn2cncn2)c2ccccc2)c(Cl)c1`, for which the MIC (as a rule, the least concentration at which growth counts as inhibited) is over 100 µg/mL in the experiment on Candida albicans [1], 12.5 µg/mL (≈ 33.2 µM) with Aspergillus fumigatus and 0.2 µg/mL (≈ 0.532 µM) in the experiment on Trichophyton benhamiae. Further, in the experiment on Candida albicans [2], the minimal effective concentration was 0.63 µg/mL.
The matching figures for `O=S1O[C@H](c2ccccc2)[C@@](Cn2cncn2)(c2ccc(Cl)cc2Cl)O1` (some centres undefined): over 100 µg/mL, 50 µg/mL (≈ 122 µM), 0.1 µg/mL (≈ 0.244 µM) and 0.04 µg/mL.
Taken in the same sequence, the figures for `Cc1ccc([C@H]2OC(=O)O[C@]2(Cn2cncn2)c2ccc(C)cc2)cc1` were over 100 µg/mL, over 100 µg/mL, 3.1 µg/mL (≈ 8.87 µM) and 1.25 µg/mL.
The matching figures for `O=C(c1ccccn1)C(O)(Cn1cncn1)c1ccccn1` (centres undefined): over 100 µg/mL, over 100 µg/mL, over 100 µg/mL and over 20 µg/mL.
With `O=C1O[C@H](c2ccc(F)cc2)[C@@](Cn2ccnc2)(c2ccc(Cl)cc2Cl)O1`, the results for the minimal inhibitory concentration (MIC) with Candida albicans [1], with Aspergillus fumigatus and with Trichophyton benhamiae were 100 µg/mL (≈ 246 µM), 50 µg/mL (≈ 123 µM) and 0.2 µg/mL (≈ 0.491 µM), respectively. Also, the minimal effective concentration in the experiment with Candida albicans [2] was determined as 0.16 µg/mL.
Taken in the same sequence, the figures for `Cc1ccc([C@H]2OC(=O)O[C@]2(Cn2cncn2)c2ccccc2Cl)cc1` were over 100 µg/mL, over 100 µg/mL, 3.1 µg/mL (≈ 8.38 µM) and 0.63 µg/mL.
Taken in the same sequence, the figures for `COc1ccc(C(=O)C(O)(Cn2cnnc2)c2ccc(OC)cc2)cc1` (centres undefined) were over 100 µg/mL, over 100 µg/mL, 50 µg/mL (≈ 141 µM) and 2.5 µg/mL.
The matching figures for `OC(Cc1ccc(Cl)cc1)(c1ccccc1)C(O)(Cn1cncn1)c1ccc(Cl)cc1Cl` (centres undefined): over 100 µg/mL, over 100 µg/mL, 50 µg/mL (≈ 102 µM) and 20 µg/mL.
As to `O=C(c1ccc(F)cc1)C(O)(Cn1cncn1)c1ccc(Cl)cc1` (centres undefined), the MIC in the experiment on Candida albicans [1] was 100 µg/mL (≈ 289 µM); with Aspergillus fumigatus, over 100 µg/mL; in the experiment with Trichophyton benhamiae, 0.8 µg/mL (≈ 2.31 µM). The minimal effective concentration in the experiment with Candida albicans [2] is 1.25 µg/mL.
The matching figures for `CC(C)C(C)(O)C(O)(Cn1cncn1)c1ccccc1` (centres undefined): over 100 µg/mL, over 100 µg/mL, 6.3 µg/mL (≈ 22.9 µM) and 10 µg/mL.
Taken in the same sequence, the figures for `CC(C)C(O)(Cn1cncn1)C(O)(c1ccc(Cl)cc1)c1ccc(Cl)cc1` (centres undefined) were over 100 µg/mL, over 100 µg/mL, 6.3 µg/mL (≈ 15.5 µM) and over 20 µg/mL.
The matching figures for `CC(C)C(=O)C(O)(Cn1cnnc1)c1ccc(Cl)cc1Cl` (centres undefined): over 100 µg/mL, over 100 µg/mL, 50 µg/mL (≈ 152 µM) and 2.5 µg/mL.
As for `O=C(c1ccc(Cl)cc1Cl)C(O)(Cn1cnnc1)c1ccc(Cl)cc1` (centres undefined), the MIC with Candida albicans [1], in the experiment on Aspergillus fumigatus and in the experiment on Trichophyton benhamiae was over 100 µg/mL in each case. Besides, the minimal effective concentration in the experiment with Candida albicans [2] was over 20 µg/mL.
Take `OC(c1ccc(F)cc1)C(O)(Cn1cncn1)c1ccc(F)cc1` (centres undefined): the MIC in the experiment with Candida albicans [1] was over 100 µg/mL; in the experiment on Aspergillus fumigatus, over 100 µg/mL; in the experiment with Trichophyton benhamiae, 1.6 µg/mL (≈ 4.83 µM). Further, the minimal effective concentration in the experiment on Candida albicans [2] was 10 µg/mL.
Turning to `CC(C)C(O)(Cn1cncn1)C(C)(O)c1ccc(Cl)cc1` (centres undefined), the MIC with Candida albicans [1] is over 100 µg/mL; in the experiment on Aspergillus fumigatus, 50 µg/mL (≈ 161 µM); in the experiment on Trichophyton benhamiae, 1.6 µg/mL (≈ 5.16 µM). The minimal effective concentration in the experiment with Candida albicans [2] is 5 µg/mL.
Taken in the same sequence, the figures for `CC(C)CC(O)(Cn1cncn1)C(=O)c1ccc(Cl)cc1` (centres undefined) were over 100 µg/mL, over 100 µg/mL, 0.8 µg/mL (≈ 2.6 µM) and 0.31 µg/mL.
The matching figures for `CC(C)[C@H]1OCO[C@@]1(Cn1cncn1)c1ccc(Cl)cc1`: over 100 µg/mL, 100 µg/mL (≈ 325 µM), 0.4 µg/mL (≈ 1.3 µM) and 0.04 µg/mL.
The matching figures for `CC(C)[C@H]1OS(=O)O[C@@]1(Cn1cncn1)c1ccc(Cl)cc1` (some centres undefined): over 100 µg/mL, over 100 µg/mL, 0.4 µg/mL (≈ 1.17 µM) and 0.16 µg/mL.
Regarding `O=S1O[C@H](c2ccc(Cl)cc2)[C@](Cn2cncn2)(c2ccc(Cl)cc2Cl)O1` (some centres undefined), the MIC is over 100 µg/mL with Candida albicans [1], over 100 µg/mL in the experiment with Aspergillus fumigatus and 0.1 µg/mL (≈ 0.225 µM) in the experiment on Trichophyton benhamiae. In addition, in the experiment with Candida albicans [2], the minimal effective concentration was 0.02 µg/mL.
With `O=S1O[C@H](c2ccccc2)[C@](Cn2cncn2)(c2ccc(Cl)cc2Cl)O1` (some centres undefined), the results for the MIC in the experiment with Candida albicans [1], in the experiment with Aspergillus fumigatus and in the experiment with Trichophyton benhamiae were over 100 µg/mL, over 100 µg/mL and 0.1 µg/mL (≈ 0.244 µM), respectively. Further, in the experiment on Candida albicans [2], the minimal effective concentration came out at 0.08 µg/mL.
In the case of `OC(c1ccc(Cl)cc1)C(O)(Cn1ccnc1)c1ccc(Cl)cc1` (centres undefined), the MIC in the experiment with Candida albicans [1] was over 100 µg/mL; with Aspergillus fumigatus, over 100 µg/mL; with Trichophyton benhamiae, 50 µg/mL (≈ 138 µM). Further, the minimal effective concentration in the experiment on Candida albicans [2] was over 20 µg/mL.
